# Source: ChEMBL document CHEMBL1152344, “Anti-coxsackie virus B3 norsesquiterpenoids from the roots of Phyllanthus emblica” (J Nat Prod, 2009)
# Tests used:
# Coxsackievirus B3 = assay: Antiviral activity against Coxsackie virus B3 […] infected in human HeLa cells assessed as reduction of virus-induced cytopathic effect by MTT assay; type: functional, organism-based, Nancy
# How it was run: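 HeLa monolayers were exposed to 100 TCID₅₀ of CVB3 […] together with serial 2-fold compound dilutions below CC₅₀, in DMEM with 2% serum. Uninfected and untreated infected wells served as controls. Plates were kept at 37 °C in humidified CO₂ until virus control CPE peaked, then read by MTT. IC₅₀ is the concentration reducing CPE by 50%, as mean of three independent experiments.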
# [1] = Cytotoxicity against human HeLa cells after 48 hrs by MTT assay; type: cell-based
# How it was run: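 HeLa monolayers were treated with compound at 200–6.25 µg/mL in DMEM with 2% serum for 48 h at 37 °C. MTT (0.5 mg/mL in PBS) was added for 4 h, then DMSO for 30 min at room temperature, and OD was read at 570/630 nm. CC₅₀ was taken from the mean dose-response curve of three independent experiments.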
# [2] = Therapeutic index, CC50 for human HeLa cells to IC50 for Coxsackie virus B3 […]; type: cell-based; conditions: read-out: Ratio CC50/IC50
# How it was run: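 TI is CC₅₀ divided by IC₅₀. CC₅₀ comes from a 48 h HeLa MTT viability assay; IC₅₀ comes from an MTT-read CPE-inhibition assay with 100 TCID₅₀ CVB3 […] in HeLa cells. Both use DMEM with 2% serum at 37 °C and are means of three independent experiments.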
# [3] = Enterovirus B, Nancy, HeLa, read-out: IC50
SMILES,IC50 (Coxsackievirus B3; hela),CC50 at 48 h [1] [µg/mL],IC50 (Coxsackievirus B3; [3]) [µg/mL],selectivity ratio [2]
C[C@@H]1CO[C@@]2(C[C@@H]1OC(=O)c1ccc(O)cc1)O[C@@H]1C[C@@H](C(=O)O[C@@H]3O[C@H](CO)[C@@H](O)[C@H](O)[C@H]3O[C@@H]3O[C@H](CO)[C@@H](O)[C@H](O)[C@H]3O)C[C@@H](O)[C@]1(O)C2=O [4'-HYDROXYPHYLLAEMBLICIN B],Not Active,–,–,–
COC(=O)[C@H]1C[C@@H](O)[C@]2(O)C(=O)[C@]3(C[C@H](OC(=O)c4ccccc4)[C@H](C)CO3)O[C@@H]2C1 [PHYLLAEMBLIC ACID METHY ESTER],–,214,21.8,9.8
C[C@@H]1CO[C@@]2(C[C@@H]1OC(=O)c1ccccc1)O[C@@H]1C[C@@H](C(=O)O)C[C@@H](O)[C@]1(O)C2=O [PHYLLAEMBLIC ACID],Not Active,–,–,–
C[C@@H]1CO[C@@]2(C[C@@H]1OC(=O)c1ccccc1)O[C@@H]1C[C@@H](C(=O)O[C@@H]3O[C@H](CO)[C@@H](O)[C@H](O)[C@H]3O)C[C@@H](O)[C@]1(O)C2=O [PHYLLAEMBLICIN A],Not Active,–,–,–
C[C@@H]1CO[C@@]2(C[C@@H]1OC(=O)c1ccccc1)O[C@@H]1C[C@@H](C(=O)O[C@@H]3O[C@H](CO)[C@@H](O)[C@H](O)[C@H]3O[C@@H]3O[C@H](CO)[C@@H](O)[C@H](O)[C@H]3O)C[C@@H](O)[C@]1(O)C2=O [PHYLLAEMBLICIN B],–,50.2,7.8,6.4
C[C@@H]1CO[C@@]2(C[C@@H]1OC(=O)c1ccccc1)O[C@@H]1C[C@@H](C(=O)O[C@@H]3O[C@H](CO)[C@@H](O)[C@H](O)[C@H]3O[C@@H]3O[C@H](CO)[C@@H](O)[C@H](O)[C@H]3O[C@@H]3OC[C@@H](O)[C@@H](O)[C@@H]3O)C[C@@H](O)[C@]1(O)C2=O [PHYLLAEMBLICIN C],–,67.7,11,6.2
C[C@@H]1CO[C@@]2(C[C@@H]1OC(=O)c1ccccc1)O[C@@H]1C[C@@H](C(=O)O[C@@H]3O[C@H](CO)[C@@H](O)[C@H](O)[C@H]3O[C@@H]3O[C@H](CO)[C@@H](O)[C@H](O)[C@H]3O[C@@H]3OC[C@H](O)[C@@H](O)[C@@H]3O)C[C@@H](O)[C@]1(O)[C@H]2O [PHYLLAEMBLICIN E],Not Active,–,–,–
C[C@@H]1CO[C@@]2(C[C@@H]1OC(=O)c1ccccc1)O[C@@H]1C[C@@H](C(=O)OC[C@H]3O[C@@H](O[C@H]4[C@H](OC(=O)[C@H]5C[C@@H](O)[C@]6(O)C(=O)[C@]7(C[C@H](OC(=O)c8ccccc8)[C@H](C)CO7)O[C@@H]6C5)O[C@H](CO)[C@@H](O)[C@@H]4O)[C@H](O)[C@@H](O)[C@@H]3O)C[C@@H](O)[C@]1(O)C2=O [PHYLLAEMBLICIN F],Not Active,–,–,–
NC(=O)c1ncn([C@@H]2O[C@H](CO)[C@@H](O)[C@H]2O)n1 [RIBAVIRIN],–,426,20.3,21
